# Most compounds without a hit are left out; they make up all but 5.3% or so of the library.
# Mdm2-MdmX inh = disrupts the human Mdm2-MdmX interaction; O15151+Q00987; SaOS-2 split-luciferase Mdm2/MdmX complementation, luminescence; inhibition, % at 8 µM; hit rate 3% among 330,000;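 active = inhibition of at least 50% at 8 µM in the primary screen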
# Target sequence (O15151 whole entry, looked up): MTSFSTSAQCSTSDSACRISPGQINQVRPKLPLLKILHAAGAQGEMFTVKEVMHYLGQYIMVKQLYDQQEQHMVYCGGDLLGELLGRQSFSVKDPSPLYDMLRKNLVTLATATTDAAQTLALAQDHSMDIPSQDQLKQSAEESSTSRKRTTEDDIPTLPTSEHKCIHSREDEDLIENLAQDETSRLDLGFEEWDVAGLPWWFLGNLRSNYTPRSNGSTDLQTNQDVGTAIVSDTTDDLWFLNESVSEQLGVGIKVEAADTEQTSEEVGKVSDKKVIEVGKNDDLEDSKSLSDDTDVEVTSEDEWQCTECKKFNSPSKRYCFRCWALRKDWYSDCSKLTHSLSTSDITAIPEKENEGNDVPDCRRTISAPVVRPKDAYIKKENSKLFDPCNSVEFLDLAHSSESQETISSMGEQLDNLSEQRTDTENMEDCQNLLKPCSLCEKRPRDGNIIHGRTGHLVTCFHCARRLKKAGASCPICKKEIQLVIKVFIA
# Target sequence (Q00987 whole entry, looked up): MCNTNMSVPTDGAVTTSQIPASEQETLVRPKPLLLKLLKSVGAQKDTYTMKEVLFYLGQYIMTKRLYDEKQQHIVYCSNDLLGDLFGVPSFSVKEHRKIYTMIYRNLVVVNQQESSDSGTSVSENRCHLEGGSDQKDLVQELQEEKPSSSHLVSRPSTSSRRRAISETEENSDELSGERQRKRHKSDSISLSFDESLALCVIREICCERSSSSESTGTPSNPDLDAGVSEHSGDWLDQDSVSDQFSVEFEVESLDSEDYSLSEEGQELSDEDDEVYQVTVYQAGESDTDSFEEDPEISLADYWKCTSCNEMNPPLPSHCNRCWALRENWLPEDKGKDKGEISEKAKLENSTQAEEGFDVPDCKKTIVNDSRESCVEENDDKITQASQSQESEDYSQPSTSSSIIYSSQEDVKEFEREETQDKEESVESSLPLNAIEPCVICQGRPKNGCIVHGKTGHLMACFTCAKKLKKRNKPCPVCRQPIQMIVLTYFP
# Beta cell apopt = blocks beta cell apoptosis. INS-1E cytokine-induced death, ATP luminescence, 48 h; percent of positive-control rescue, neutral wells zero. AID 435005. protection from apoptosis, % (no concentration beside the values). hit rate 0.8% among 300,000;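 active = Every replicate reaches about 75%, or at least half do and their mean reaches it too, limit read from the data; inconclusive = At least half of replicates reach the limit but their mean does not; inactive = Under half of replicates reach the limit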;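 also: 0% = cytokine-treated negative control wells and 100% = positive control rescue; higher means more ATP so stronger rescue from cytokine killing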
# Calb FLC = C. albicans growth modulation with fluconazole; AID 1979; growth inhibition, % (no concentration beside the values); hit rate 0.57% among 300,000; C. albicans CaCi-2 (fluconazole-resistant clinical isolate) + fluconazole, Alamar Blue growth, 48 h;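 active = growth inhibition above about 58% in most replicates, limit read from the data, passing the limit was not always enough; inconclusive = exactly half the replicates above a set limit; inactive = most replicates below a set limit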;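 also: all wells also contain fluconazole at 8 µg/ml as a sub-toxic cotreatment; 0% = median of DMSO wells and 100% = median of geldanamycin control wells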
# NLRP3 yeast inh = NALP3 inhibition in yeast; inhibition, % at 10 µM; Yeast reconstituted NLRP3/ASC/caspase-1, beta-gal luminescence, 24 h; hit rate 0.39% among 330,000;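 active = inhibition of 50% or more; inactive = inhibition below 50%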;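 also: plate controls were induced DMSO wells for no effect and uninduced yeast grown without galactose for full effect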
# T cruzi repl = T. cruzi replication inhibition | hit rate 1.4% among 300,000 | T. cruzi beta-gal in NIH3T3, luminescence, 90 h | inhibition, % (test concentration not listed) | AID 1885;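 active = mean inhibition across valid replicates above about 55%, limit read from the data; inconclusive = mean below that limit but half or more replicates reach it; inactive = mean below it, under half of replicates reach it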;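 also: signal also drops with host cell toxicity which is not excluded here; 0% = plate median of DMSO wells and 100% = zero luminescence signal; higher percent means less beta-gal luminescence so fewer parasites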
#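 Material: NIH/3T3 host cells with β-galactosidase reporter T. cruzi; Input: 5,000 host fibroblasts per well; Medium: DMEM, 2% fetal bovine serum; Compound: 50 nL DMSO compound solution per well; Schedule: 3 h host attachment, then at least 90 h co-culture; Detection: luminescent β-galactosidase signal after 60 min lysis.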
# CSC inhib = cancer stem cell inhibition; cancer stem cell-like cells viability, luminescence; inhibition, % at 7.5 µM; hit rate 1.1% among 300,000; AID 2717; in the data active = inhibition above about 75%; inconclusive = no clear call, values can overlap the other calls; tested in HMLE shEcad cells
# Mdm2-MdmX conf = human Mdm2/MdmX binding inhibition, confirmed. hit rate 55% among 10,000. shares compounds with Mdm2-MdmX inh. AID 489028. inhibition, % at 8 µM. luminescent assay; in the data active = inhibition above about 40%
# FLuc counter = full-length luciferase inhibition in Mdm2/MdmX counter-screen | shares compounds with Mdm2-MdmX inh | SaOS-2 full-length luciferase counterscreen, luminescence | inhibition, % at 8 µM | hit rate 77% among 6,200;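 active = mean inhibition at 8 µM reaching about 37%, which flags the compound as non-specific, limit read from the data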;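 also: p53-null SaOS-2 cells with luciferase driven by a doxycycline-inducible promoter; compound on cells about two nights before reading with doxycycline added after day one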
# Starred values were filed as active, the others as inactive; ? = inconclusive; . = no result given.
SMILES,Mdm2-MdmX inh,Beta cell apopt,Calb FLC,NLRP3 yeast inh,T cruzi repl,CSC inhib,Mdm2-MdmX conf,FLuc counter
CC(C(=O)OCC(=O)NC1CCCC1)N1C(=O)c2ccccc2C1=O (centres undefined),-41,-2,.,25,.,9,.,.
COc1ccc(C=C2C=C(C(C)(C)C)C(=O)C(C(C)(C)C)=C2)cc1OC,100*,-4,-5,7,75*,?,18,.
COc1ccc(Nc2nc(-c3ccccc3F)nc3ccccc23)cc1OC,55*,15,29,20,24,11,33,.
O=c1c2ccccc2nc(CSc2nnnn2-c2ccccc2)n1-c1ccccc1Cl,68*,17,3,-11,-3,-15,43*,64*
Cc1ccc(NC(=O)/C(=C/c2cccc([N+](=O)[O-])c2)NC(=O)C2CCCCC2)c(C)c1,88*,42,-7,4,2,2,-15,.
COc1ccc(C(=O)NNC(=S)NC(=O)/C=C/c2cccs2)cc1,42,18,51,26,-15,-8,.,.
CCCN(CCC)c1nc2ccccc2n2c(C)nnc12,9,-1,-9,39,36,0,.,.
CC[C@H](C)C(=O)O[C@H]1CCC=C2C=C[C@H](C)[C@H](CC[C@@H]3C[C@@H](O)CC(=O)O3)[C@H]21,37,10,.,5,-2,33,.,.
Cc1ccc(/C=C2/SC(=S)N(CCCC(=O)Nc3ccc(O)cc3)C2=O)cc1,92*,.,-30,10,34,.,94*,54*
CCc1ccc(NC(=O)Cn2c(SC)nc3ccccc32)cc1,7,3,-6,20,-7,-9,.,.
CCOc1ccc(OCC(=O)N(CCC2=CCCCC2)c2c(N)n(Cc3ccccc3)c(=O)[nH]c2=O)cc1,68*,.,-3,24,2,76*,56*,92*
Cc1cc(C)c2nc(N3CCC(C(=O)NCCCN4CC(C)CC(C)C4)CC3)sc2c1 (centres undefined),97*,51,19,6,59*,15,76*,32
Cc1ccc(C(=O)NCc2ccc3c(c2)OCO3)o1,14,.,7,13,-5,.,.,.
CCOc1cc(CNc2ccc3c(c2)OCCO3)cc(Br)c1OCC(N)=O,21,-7,-5,16,-5,23,.,.
CCN(CCN(C)C)C(=O)c1ccc2c(c1NCCO)C(=O)c1ccccc1C2=O,26,13,23,16,12,8,.,.
COc1ccc2nc(C)cc(N/N=C/c3cccc(OC)c3O)c2c1,100*,29,-14,19,18,1,15,.
COc1ccc(COc2cc(-c3cccc(OC)c3)nc3ccc(NC(=O)c4cccnc4)cc23)cc1,63*,12,1,13,38,38,55*,69*
CCc1nnc(NC(=O)CSc2nc(-c3ccccc3)cc(-c3ccc(F)cc3)c2C#N)s1,15,4,-8,7,2,-7,.,.
COCCn1c(-c2ccccc2)csc1=Nc1cccnc1,3,.,0,8,1,12,.,.
C=C(C)C1Cc2c(C)nn(-c3ccccc3)c2C1 (centres undefined),21,-1,-6,0,-16,4,.,.
O=C(CSC(=S)N1CCCC1)Nc1ncc(Cl)cc1Cl,5,-4,5,29,2,-20,.,.
O=C(O)CN1C(=O)/C(=C\c2cc([N+](=O)[O-])ccc2OCc2ccccc2Cl)SC1=S,-17,10,18,6,3,2,.,.
CN(C)CCNc1ccc(-c2nn(C)c(=O)c3ccccc23)cc1[N+](=O)[O-],53*,-9,-14,12,72*,7,37,78*
O=C1c2cccc([N+](=O)[O-])c2C(=O)N1CCO,-8,3,1,2,0,-18,.,.
CCCC(=O)Nc1nc(C)c(-c2csc(Nc3ccc(Cl)cc3)n2)s1,49,1,14,8,33,64,.,.
SMILES,Mdm2-MdmX inh,Beta cell apopt,Calb FLC,NLRP3 yeast inh,T cruzi repl,CSC inhib,Mdm2-MdmX conf,FLuc counter
COc1ccc(/C=C/C(=O)Nc2ccc3nc4n(c(=O)c3c2)CCCC4)cc1OC,60*,1,-7,8,-1,-4,14,.
COc1ccc(-c2cc(C3CC3)nc(SCC(=O)c3cccs3)c2C#N)cc1,30,-6,6,4,19,66,.,.
CC(=O)Nc1ccc(S(=O)(=O)N/N=C/c2ccc(C)o2)cc1,-17,1,-28,11,-18,-5,.,.
COc1ccc(/C=N/NC(=O)COc2ccccc2-c2ccccc2)cc1,56*,32,-6,22,-15,-12,68*,90*
Cc1ccc(CS(=O)(=O)CCC(=O)NCc2ccc3c(c2)OCO3)cc1,21,-3,-1,14,-3,-2,.,.
COc1ccc(/C=N/NC(=O)CCn2cnc(-c3ccccc3)c2-c2ccccc2)cc1,58*,35,23,13,-53,52,72*,96*
CN1CCN(S(=O)(=O)c2ccc(Sc3nnnn3-c3ccccc3)c([N+](=O)[O-])c2)CC1,88*,.,15,2,-20,46,77*,56*
Cc1ccc(/C=N/NC(=O)c2cc(C)oc2C)o1,11,-8,12,-5,-5,.,.,.
COc1ccc(OC(=O)N2CCOCC2)cc1,0,-1,-7,3,0,-15,.,.
Cn1ncc([N+](=O)[O-])c1C(=O)Nc1cccc2ccccc12,-14,4,-4,19,-6,1,.,.
CC(C)C[C@H](CO)N(Cc1ccccc1)S(=O)(=O)N(Cc1ccccc1)[C@@H](CO)CC(C)C,91*,-5,.,10,.,107*,10,.
Oc1ccc(Nc2nc(-c3ccccc3O)nc3ccccc23)cc1,54*,-1,21,16,-11,83*,24,.
CCOc1cc(CNCCO)cc(Br)c1OCc1ccc(Cl)cc1,80*,36,-43,12,2,85*,21,.
COCC(=O)N1CCN(c2cccc(C(F)(F)F)c2)CC1,14,-7,-9,10,-10,-15,.,.
CCCN(CC(=O)Nc1ccccc1C)C(=O)C1CCCN(C(=O)c2ccc(Cl)cc2)C1 (centres undefined),17,-6,.,4,.,.,.,.
Cc1ccc(C)c(NC(=S)NC2CC3CCC(C2)N3Cc2ccco2)c1 (centres undefined),-3,-11,-7,8,-18,-4,.,.
COc1ccc(-c2oc3ccccc3c2C#Cc2cncn2C)cc1,72*,5,.,2,.,103*,61*,44*
CCOC(=O)N1CCN(Cc2ccc(O)c3ncccc23)CC1,50*,-1,82*,-8,34,46,-9,.

# Screening data as filed in PubChem BioAssay.
